The source of these data is ChEMBL document CHEMBL1125461, “Analogues of platelet activating factor. 6. Mono- and bis-aryl phosphate antagonists of platelet activating factor” (J Med Chem, 1992).

One may read the Inhibition as the percentage by which the read-out fell short of the control. The low end stands for a weak effect, the high end for a strong effect.

Holding throughout (format): functional
Assay [1] relates to Mus musculus. In words: Compound was tested for protecting PAF-induced lethality in mouse at a dose of 10 mg/kg (Out of 10). In a few lines: (§1)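 Female Swiss-Webster mice (20–25 g) were dosed ip with compound in saline at 10 mL/kg, and controls got saline alone. Thirty minutes later, racemic C16-PAF in saline was given as an iv tail-vein bolus at 10 mL/kg (75–150 µg/kg PAF). Survival was checked at 1.5 h and was recorded as dead/total.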

For assay [2], the system named is Mus musculus. The assay is described as follows: Compound was tested for protecting PAF-induced lethality in mouse at a dose of 1 mg/kg (Out of 10). The method, boiled down:
as §1

Assay [3] relates to Mus musculus. In words: Compound was tested for protecting PAF-induced lethality in mouse at a dose of 2.5 mg/kg (Out of 10). The method, boiled down:
as §1

The species entered for assay [4] is Oryctolagus cuniculus. The assay is described as follows: Compound was tested for its ability to inhibit PAF induced platelet aggregation in rabbit (No inhibition observed at a compound concentration up to 10 uM).
Assay [5] deals with Mus musculus. In words: Compound was tested for protecting PAF-induced lethality in mouse at a dose of 1.25 mg/kg (Out of 10). The method, boiled down: as §1
Assay [6] deals with Oryctolagus cuniculus. The assay is described as follows: Compound was tested for protecting PAF-induced lethality in rabbit at a dose of 2.5 mg/kg (Out of 2). In a few lines:
(§2)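 Rabbits got compound iv 15 min before an iv challenge of L-C16-PAF at 150 µg/kg, made from a methanol stock diluted in saline. Controls were saline-treated. Survival was checked at 1 h and was recorded as dead/total.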

The species entered for assay [7] is Oryctolagus cuniculus. In words: Compound was tested for its ability to inhibit PAF induced platelet aggregation in rabbit at a dose of 50 uM.
Assay [8] concerns Mus musculus. In words: Compound was tested for protecting PAF-induced lethality in mouse at a dose of 0.5 mg/kg (Out of 11). In a few lines: as §1
Assay [9] relates to Mus musculus. The assay is described as follows: Compound was tested for protecting PAF-induced lethality in mouse at a dose of 0.5 mg/kg (Out of 9). The method, boiled down: as §1
Assay [10] concerns Mus musculus. In words: Compound was tested for protecting PAF-induced lethality in mouse at a dose of 0.5 mg/kg (Out of 10). The method, boiled down:
as §1

Assay [11] concerns Mus musculus. The assay is described as follows: Compound was tested for protecting PAF-induced lethality in mouse at a dose of 0.5 mg/kg (Out of 830). The method, boiled down:
as §1

The subject of assay [12] is Oryctolagus cuniculus. The assay is described as follows: Compound was tested for protecting PAF-induced lethality in rabbit at a dose of 1 mg/kg (Out of 11). In a few lines: as §2
For assay [13], the system named is Oryctolagus cuniculus. In words: Compound was tested for protecting PAF-induced lethality in rabbit at a dose of 2.5 mg/kg (Out of 4). In a few lines: as §2
The subject of assay [14] is Oryctolagus cuniculus. In words: Compound was tested for protecting PAF-induced lethality in rabbit at a dose of 5 mg/kg (Out of 5). In a few lines:
as §2

The subject of assay [15] is Mus musculus. In words: Compound was tested for protecting PAF-induced lethality in mouse at a dose of 0.5 mg/kg (Out of 38). The method, boiled down: as §1
Assay [16] deals with Oryctolagus cuniculus. In words: Compound was tested for protecting PAF-induced lethality in rabbit at a dose of 3 mg/kg (Out of 2).
For assay [17], the system named is Mus musculus. The assay is described as follows: Compound was tested for protecting PAF-induced lethality in mouse at a dose of 1 mg/kg (Out of 12). In a few lines: as §1
For assay [18], the system named is Mus musculus. In words: Compound was tested for protecting PAF-induced lethality in mouse at a dose of 10 mg/kg (Out of 13). The method, boiled down: as §1
Assay [19] has as its system Oryctolagus cuniculus. In words: Compound was tested for protecting PAF-induced lethality in rabbit at a dose of 5 mg/kg (Out of 3). The method, boiled down:
as §2

Assay [20] relates to Oryctolagus cuniculus. In words: Compound was tested for protecting PAF-induced lethality in rabbit at a dose of 10 mg/kg (Out of 5). In a few lines: as §2
For assay [21], the system named is Mus musculus. In words: Compound was tested for protecting PAF-induced lethality in mouse at a dose of 0.5 mg/kg (Out of 220). The method, boiled down: as §1
Assay [22] has as its system Mus musculus. In words: Compound was tested for protecting PAF-induced lethality in mouse at a dose of 1 mg/kg (Out of 88). The method, boiled down:
as §1

Assay [23] relates to Oryctolagus cuniculus. In words: Compound was tested for protecting PAF-induced lethality in rabbit at a dose of 1 mg/kg (Out of 3). The method, boiled down: as §2
Assay [24] relates to Mus musculus. In words: Compound was tested for protecting PAF-induced lethality in mouse at a dose of 1 mg/kg (Out of 74). The method, boiled down:
as §1

In assay [25] the test system is Mus musculus. In words: Compound was tested for protecting PAF-induced lethality in mouse at a dose of 0.5 mg/kg (Out of 23). The method, boiled down: as §1
The test system of assay [26] is Mus musculus. The assay is described as follows: Compound was tested for protecting PAF-induced lethality in mouse at a dose of 0.5 mg/kg (Out of 41). The method, boiled down: as §1
Assay [27] is filed under the species Oryctolagus cuniculus. In words: Compound was tested for its ability to inhibit PAF induced platelet aggregation in rabbit at a dose of 10 uM.
Assay [28] deals with Oryctolagus cuniculus. The assay is described as follows: Compound was tested for protecting PAF-induced lethality in rabbit at a dose of 10 mg/kg (Out of 2). In a few lines: as §2
Assay [29] has as its system Mus musculus. The assay is described as follows: Compound was tested for protecting PAF-induced lethality in mouse at a dose of 10 mg/kg (Out of 12). The method, boiled down: as §1
The subject of assay [30] is Mus musculus. The assay is described as follows: Compound was tested for protecting PAF-induced lethality in mouse at a dose of 2.5 mg/kg (Out of 16). In a few lines:
as §1

Assay [31] has as its system Mus musculus. In words: Compound was tested for protecting PAF-induced lethality in mouse at a dose of 0.5 mg/kg (Out of 49). In a few lines:
as §1

Assay [32] relates to Oryctolagus cuniculus. In words: Compound was tested for protecting PAF-induced lethality in rabbit at a dose of 1 mg/kg (Out of 2). The method, boiled down: as §2

The structures appear in SMILES notation.

In the case of `CCCCCCCCCCCCCCOc1ccc(C(=O)c2ccccc2)c(OP(=O)([O-])Oc2cccc(C[n+]3csc(C)c3)c2)c1`, the Lethality is on record as 0 dead/total with Mus musculus [1] and 3 dead/total with Mus musculus [2]. Regarding `CCCCCCCCCCCCCCCCCCNC(=O)OCC(COP(=O)([O-])Oc1ccccc1C[n+]1ccsc1)OC` (stereo not drawn), in the assay on Mus musculus [3], the Lethality is listed as 0 dead/total. With `CCCCCCCCCCCCCCOc1cccc(OP(=O)([O-])Oc2cccc(CC[n+]3csc(C)c3)c2)c1OC`, the IC50 entry in the assay listed under Oryctolagus cuniculus [4] is recorded as “Not Active”.

For the compound `CCCCCCCCCCCCCCCCOCC(COP(=O)([O-])Oc1cccc(C[n+]2ccsc2)c1)OC` (stereo not drawn), the Lethality in the assay with Mus musculus [5] is reported as 2 dead/total; in the assay with Oryctolagus cuniculus [6], 1 dead/total. `CCCCCCCCCCCCOc1cc(OP(=O)([O-])Oc2cccc(C[n+]3ccsc3)c2)c(C(C)(C)C)cc1C(C)(C)C` displayed an Inhibition in the assay filed under Oryctolagus cuniculus [7] of 15%. This compound also displayed a Lethality in the assay with Oryctolagus cuniculus [6] of 2 dead/total. `CCCCCCCCCCCCCCOc1cccc(OP(=O)([O-])Oc2cccc(C[n+]3ccsc3)c2)c1C(=O)OC`: the figures for the Lethality with Mus musculus [2] and in the assay with Mus musculus [8] were 5 dead/total and 11 dead/total, respectively. Take `CCCCCCCCCCCCCCCCOCC(COP(=O)([O-])Oc1cccc(C[n+]2csc(C)c2)c1)OC` (stereo not drawn): the values for the Lethality in the assay with Mus musculus [5] and in the assay with Oryctolagus cuniculus [6] were 4 dead/total and 1 dead/total, respectively.

In turn, `CCCCCCCCCCCCCCOc1cccc(OP(=O)([O-])Oc2cccc(C[n+]3ccsc3)c2)c1OC` had a Lethality in the assay with Mus musculus [9] of 4 dead/total.

For the compound `CCCCCCCCCCCCOc1cccc(OCC(COP(=O)([O-])Oc2cccc(C[n+]3ccsc3)c2)OC)c1C` (stereo not drawn), the Lethality in the assay with Mus musculus [8] is given as 1 dead/total. `CCCCCCCCCCCCCCc1cccc(OCC(COP(=O)([O-])Oc2cccc(C[n+]3ccsc3)c2)OC)c1` (stereo not drawn): the values for the Lethality with Oryctolagus cuniculus [6] and with Mus musculus [10] were 1 dead/total and 0 dead/total, respectively.

As for `CCCCCCCCCCCCCCOc1cccc(OP(=O)([O-])Oc2cccc(C[n+]3csc(C)c3)c2)c1C(=O)OC`, the Lethality in the assay with Mus musculus [11] is 165 dead/total; with Oryctolagus cuniculus [12], 6 dead/total; in the assay with Mus musculus [2], 3 dead/total; in the assay on Oryctolagus cuniculus [13], 0 dead/total; in the assay on Oryctolagus cuniculus [14] it was 0 dead/total. In the assay with Mus musculus [15], `CCCCCCCCCCCCCCOc1cccc(OP(=O)([O-])Oc2cccc(C[n+]3csc(C)c3)c2)c1C(C)=O` displayed a Lethality of 18 dead/total. Take `CCCCCCCCCCCCOc1cccc(OCC(COP(=O)([O-])Oc2cccc(C[n+]3csc(C)c3)c2)OC)c1` (stereo not drawn): in the assay on Oryctolagus cuniculus [16], the Lethality is reported as 1 dead/total. In the case of `CCCCCCCCCCCCCCOc1cccc(OP(=O)([O-])Oc2cccc(C[n+]3c(C)sc(C)c3C)c2)c1OC`, the Lethality in the assay with Mus musculus [17] was 9 dead/total; with Mus musculus [18], 6 dead/total. For `CCCCCCCCCCCCCCCCOCC(COP(=O)([O-])Oc1ccccc1C[n+]1ccsc1)OC` (stereo not drawn), in the assay with Oryctolagus cuniculus [6], the Lethality is 1 dead/total.

`CCCCCCCCCCCCCCOc1cccc(OP(=O)([O-])Oc2cccc(C[n+]3csc(C)c3)c2)c1OC`: the Lethality with Oryctolagus cuniculus [19] came to 1 dead/total; in the assay on Oryctolagus cuniculus [20] it was 0 dead/total; with Mus musculus [21], 80 dead/total; with Mus musculus [22], 24 dead/total; in the assay with Oryctolagus cuniculus [23], 2 dead/total; with Mus musculus [24], 40 dead/total.

For the compound `CCCCCCCCCCCCCCOc1ccc(OP(=O)([O-])Oc2cccc(C[n+]3csc(C)c3)c2)c(C(C)=O)c1`, the Lethality in the assay on Mus musculus [25] was 6 dead/total.

Take `CCCCCCCCCCCCOc1cc(C(C)(C)C)c(OP(=O)([O-])Oc2cccc(C[n+]3csc(C)c3)c2)cc1C(C)(C)C`: the Lethality with Oryctolagus cuniculus [6] turned out to be 0 dead/total. In the assay filed under Oryctolagus cuniculus [7], `CCCCCCCCCCCCCCOc1cccc(OP(=O)([O-])Oc2cccc(C[N+]3=CN=CC3)c2)c1OC` displayed an Inhibition of 12%. Compound `CCCCCCCCCCCCCCOc1ccc(OP(=O)([O-])Oc2cccc(C[n+]3csc(C)c3)c2)c(OC)c1` showed a Lethality with Mus musculus [26] of 16 dead/total.

In the assay filed under Oryctolagus cuniculus [27], `CCCCCCCCCCCCCCCCOCC(COP(=O)(O)Oc1cccc(C/N=C(\S)Nc2ccccc2)c1)OC` (stereo not drawn) yielded an Inhibition of 22%. For `CCCCCCCCCCCCOc1cccc(OCC(COP(=O)([O-])Oc2cccc(C[n+]3csc(C)c3)c2)OCC)c1C` (stereo not drawn), the Lethality is 0 dead/total in the assay with Oryctolagus cuniculus [28]; 6 dead/total with Mus musculus [29]; 1 dead/total with Oryctolagus cuniculus [6]; 0 dead/total with Mus musculus [30]; 23 dead/total in the assay on Mus musculus [31]; 1 dead/total in the assay on Oryctolagus cuniculus [32].
